Source: ChEMBL document CHEMBL1156388, “Modulation of the multidrug-resistance phenotype by new tropane alkaloid aromatic esters from Erythroxylum pervillei” (J Nat Prod, 2001)
Values after ≈ are worked out from the molar mass of the structure shown. Active and inactive are the calls of the source. The calls are words filed in the database; no cut-off is given here.

Assays:
[1] = Cytotoxicity against human BC1 cells; assay type: functional; details: read-out: ED50 (the source's name)
[2] = system: Lu1; assay: Cytotoxicity against human Lu1 cells; assay type: functional; details: read-out: ED50 (the source's name)
[3] = system: Col2; assay: Cytotoxicity against human Col2 cells; assay type: functional; details: read-out: ED50 (the source's name)
[4] = system: KB; assay: Cytotoxicity against human KB cells; assay type: functional; details: read-out: ED50 (the source's name)
[5] = Cytotoxicity against human multidrug-resistant KBV1 cells in presence of vinblastin; assay type: functional; details: KB-V1, read-out: ED50 (the source's name)
[6] = Cytotoxicity against human multidrug-resistant KBV1 cells in absence of vinblastin; assay type: functional; details: KB-V1, read-out: ED50 (the source's name)
[7] = system: LNCaP; assay: Cytotoxicity against human LNCAP cells; assay type: functional; details: read-out: ED50 (the source's name)
[8] = system: SW626; assay: Cytotoxicity against human SW626 cells; assay type: functional; details: read-out: ED50 (the source's name)
[9] = Cytotoxicity against human multidrug-resistant SKVLB1 cells; assay type: functional, cell-based
[10] = system: SK-OV-3; assay: Cytotoxicity against human SKOV3 cells; assay type: functional, cell-based
[11] = Cytotoxicity against human multidrug-resistant SKVLB1 cells in presence of adriamycin; assay type: functional, cell-based
[12] = biological target: T1, ATP-dependent translocase ABCB1 (Homo sapiens, UniProt P08183); assay: Modulation of P-gp in human HCT15 cells assessed as increase in DINIB-induced cytotoxicity at 0.2 to 12.5 ug/mL; assay type: cell-based; details: hct-15
T1 sequence (P08183 whole entry): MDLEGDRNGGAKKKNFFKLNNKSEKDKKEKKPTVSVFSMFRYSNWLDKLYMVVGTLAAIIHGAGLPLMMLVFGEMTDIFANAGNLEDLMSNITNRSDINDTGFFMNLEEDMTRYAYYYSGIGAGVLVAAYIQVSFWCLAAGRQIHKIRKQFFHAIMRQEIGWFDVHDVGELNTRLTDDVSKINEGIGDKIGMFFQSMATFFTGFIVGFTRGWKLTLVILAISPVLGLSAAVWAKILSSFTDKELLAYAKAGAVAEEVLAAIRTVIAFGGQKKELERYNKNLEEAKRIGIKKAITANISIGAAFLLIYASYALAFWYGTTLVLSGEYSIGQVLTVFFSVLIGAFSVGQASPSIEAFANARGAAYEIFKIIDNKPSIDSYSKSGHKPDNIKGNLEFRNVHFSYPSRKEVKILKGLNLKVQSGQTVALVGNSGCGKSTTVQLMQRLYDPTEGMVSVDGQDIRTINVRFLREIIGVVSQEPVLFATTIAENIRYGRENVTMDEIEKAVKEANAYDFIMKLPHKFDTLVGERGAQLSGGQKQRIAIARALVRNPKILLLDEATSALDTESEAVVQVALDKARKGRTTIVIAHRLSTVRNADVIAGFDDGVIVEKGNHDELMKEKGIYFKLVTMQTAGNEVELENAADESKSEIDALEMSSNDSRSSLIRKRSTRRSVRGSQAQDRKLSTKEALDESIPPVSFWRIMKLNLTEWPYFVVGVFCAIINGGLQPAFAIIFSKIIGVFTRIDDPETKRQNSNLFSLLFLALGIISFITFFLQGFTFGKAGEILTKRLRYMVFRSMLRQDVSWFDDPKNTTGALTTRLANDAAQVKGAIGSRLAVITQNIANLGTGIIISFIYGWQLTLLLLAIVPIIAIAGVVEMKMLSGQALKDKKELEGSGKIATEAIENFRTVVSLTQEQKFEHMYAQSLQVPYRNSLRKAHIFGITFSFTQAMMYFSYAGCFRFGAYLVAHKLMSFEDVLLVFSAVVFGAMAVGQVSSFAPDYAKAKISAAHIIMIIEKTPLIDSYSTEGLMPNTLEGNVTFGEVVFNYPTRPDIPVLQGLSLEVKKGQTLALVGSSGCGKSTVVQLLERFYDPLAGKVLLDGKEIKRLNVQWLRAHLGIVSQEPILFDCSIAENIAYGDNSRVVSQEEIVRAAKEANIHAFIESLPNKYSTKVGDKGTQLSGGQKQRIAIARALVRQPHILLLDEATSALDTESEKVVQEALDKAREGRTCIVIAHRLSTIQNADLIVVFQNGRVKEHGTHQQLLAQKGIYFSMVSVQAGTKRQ
In short: (§1)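 Modulator dose ranges were chosen to give full dose–response curves and were combined with DINIB, an MDR-substrate cytotoxic agent, at nontoxic modulator concentrations. 5-Fluorouracil, a non-MDR agent, served as the negative-control drug. MDR1 expression and function: HCT-15 and UO-31 high, CAKI-1 moderate, LOX IMVI none (no MDR phenotype). The read-out was enhancement of DINIB growth inhibition.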

[13] = biological target: T1, ATP-dependent translocase ABCB1; assay: Modulation of P-gp in human CAKI1 cells assessed as increase in DINIB-induced cytotoxicity at 0.2 to 12.5 ug/mL; assay type: cell-based; details: caki-1; in short: as §1
[14] = biological target: T1, ATP-dependent translocase ABCB1; assay: Modulation of P-gp in human UO31 cells assessed as increase in DINIB-induced cytotoxicity at 0.2 to 12.5 ug/mL; assay type: cell-based; details: uo-31; in short: as §1
[15] = system: LOX IMVI; assay: Increase in DINIB-induced cytotoxicity against human LOXIMVI at 0.2 to 12.5 ug/mL; assay type: functional, cell-based; in short: as §1
[16] = system: LOX IMVI; assay: Increase in DINIB-induced cytotoxicity against human LOXIMVI at 0.8 to 12.5 ug/mL; assay type: functional, cell-based; in short: as §1
[17] = biological target: T1, ATP-dependent translocase ABCB1; assay: Modulation of P-gp in human HCT15 cells assessed as increase in DINIB-induced cytotoxicity at 1.5 to 25 ug/mL; assay type: cell-based; details: hct-15
In short: (§2)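 NCI tumour-panel lines of differing MDR1 expression and function (HCT-15 and UO-31 high, CAKI-1 moderate, LOX IMVI none) were exposed to the MDR-substrate cytotoxin DINIB with or without modulator. 5-Fluorouracil, a non-MDR agent, served as the negative control; verapamil and cyclosporin A were reference modulators. Modulator concentrations spanned full dose–response curves. Maximum escalation of DINIB toxicity was taken at nontoxic modulator concentrations.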

[18] = biological target: T1, ATP-dependent translocase ABCB1; assay: Modulation of P-gp in human UO31 cells assessed as increase in DINIB-induced cytotoxicity at 1.5 to 25 ug/mL; assay type: cell-based; details: uo-31; in short: as §2
[19] = biological target: T1, ATP-dependent translocase ABCB1; assay: Modulation of P-gp in human CAKI1 cells assessed as increase in DINIB-induced cytotoxicity at 1.5 to 25 ug/mL; assay type: cell-based; details: caki-1; in short: as §2
[20] = system: LOX IMVI; assay: Increase in DINIB-induced cytotoxicity against human LOXIMVI at 1.5 to 25 ug/mL; assay type: functional, cell-based; in short: as §2
[21] = biological target: T1, ATP-dependent translocase ABCB1; assay: Modulation of P-gp in human HCT15 cells assessed as increase in DINIB-induced cytotoxicity at 0.2 to 3.1 ug/mL; assay type: cell-based; details: hct-15; in short: as §1
[22] = biological target: T1, ATP-dependent translocase ABCB1; assay: Modulation of P-gp in human UO31 cells assessed as increase in DINIB-induced cytotoxicity at 0.2 to 3.1 ug/mL; assay type: cell-based; details: uo-31; in short: as §1
[23] = biological target: T1, ATP-dependent translocase ABCB1; assay: Modulation of P-gp in human CAKI1 cells assessed as increase in DINIB-induced cytotoxicity at 0.2 to 3.1 ug/mL; assay type: cell-based; details: caki-1; in short: as §1
[24] = system: LOX IMVI; assay: Increase in DINIB-induced cytotoxicity against human LOXIMVI at 0.2 to 3.1 ug/mL; assay type: functional, cell-based; in short: as §1
[25] = biological target: T1, ATP-dependent translocase ABCB1; assay: Modulation of P-gp in human HCT15 cells assessed as increase in DINIB-induced cytotoxicity at 3.1 to 50 ug/mL; assay type: cell-based; details: hct-15; in short: as §1
[26] = biological target: T1, ATP-dependent translocase ABCB1; assay: Modulation of P-gp in human UO31 cells assessed as increase in DINIB-induced cytotoxicity at 3.1 to 50 ug/mL; assay type: cell-based; details: uo-31; in short: as §1
[27] = biological target: T1, ATP-dependent translocase ABCB1; assay: Modulation of P-gp in human CAKI1 cells assessed as increase in DINIB-induced cytotoxicity at 3.1 to 50 ug/mL; assay type: cell-based; details: caki-1; in short: as §1
[28] = system: LOX IMVI; assay: Increase in DINIB-induced cytotoxicity against human LOXIMVI at 3.1 to 50 ug/mL; assay type: functional, cell-based; in short: as §1

Row | SMILES | EC50 [1] [µg/mL] | EC50 [2] [µg/mL] | EC50 [3] [µg/mL] | EC50 [4] [µg/mL] | EC50 [5] [µg/mL] | EC50 [6] [µg/mL] | EC50 [7] [µg/mL] | EC50 [8] [µg/mL] | IC50 [9] [nM] | IC50 [10] [nM] | IC50 [11] [nM] | other results
1 | COc1cc(/C=C/C(=O)O[C@H]2[C@@H](O)[C@@H]3C[C@H](OC(=O)c4cc(OC)c(OC)c(OC)c4)C[C@H]2N3C)cc(OC)c1OC [PERVILLEINE A] | > 20 | > 20 | > 20 | > 20 | 0.3 | > 20 | > 20 | > 20 | > 10000 | > 10000 | 650 | 
2 | COc1cc(/C=C/C(=O)O[C@H]2C[C@@H]3C[C@H](OC(=O)c4cc(OC)c(OC)c(OC)c4)C[C@H]2N3C)cc(OC)c1OC [PERVILLEINE B] | 9.4 (≈ 16.4 µM) | 3.1 (≈ 5.42 µM) | 1.3 (≈ 2.27 µM) | > 20 | 0.1 | 8.8 (≈ 15.4 µM) | 1 (≈ 1.75 µM) | 3.2 (≈ 5.6 µM) | > 10000 | 3800 | 120 | Activity [12]: Active; Activity [13]: Active; Activity [14]: Active; Activity [15]: inactive
3 | COc1ccc(CCN(C)CCCC(C#N)(c2ccc(OC)c(OC)c2)C(C)C)cc1OC (stereo unspecified) |  |  |  |  |  |  |  |  |  |  |  | Activity [16]: Active
4 | COc1cccc2c1C(=O)c1c(O)c3c(c(O)c1C2=O)C[C@@](O)(C(=O)CO)C[C@@H]3O[C@H]1C[C@H](N)[C@H](O)[C@H](C)O1 [DOXORUBICIN] |  |  |  |  |  |  |  |  | 2200 | 8 |  | 
5 | COc1cc(/C=C/C(=O)O[C@H]2[C@@H](O)[C@@H]3C[C@H](OC(=O)c4cc(OC)c(OC)c(OC)c4)C[C@H]2[N+]3(C)[O-])cc(OC)c1OC (stereo partly specified) | > 20 | > 20 | > 20 | > 20 | > 20 | > 20 | > 20 | > 20 | > 10000 | > 10000 | > 10000 | 
6 | COc1cc2c(cc1OC)CN(CCc1ccc(NC(=O)c3cccc4c(=O)c5cccc(OC)c5[nH]c34)cc1)CC2 |  |  |  |  |  |  |  |  | 14000 | 8100 | 20 | 
7 | CN1C2C[C@@H](OC(=O)Cc3ccccc3)CC1[C@H](O)[C@@H]2O | > 20 | > 20 | > 20 | > 20 | > 20 | > 20 | > 20 | > 20 |  |  |  | 
8 | COc1cc(/C=C/C(=O)O[C@H]2C[C@@H]3C[C@H](OC(=O)Cc4ccccc4)C[C@H]2N3C)cc(OC)c1OC [PERVILLEINE F] | > 20 | > 20 | 4.9 (≈ 9.89 µM) | > 20 | 0.2 | > 20 | > 20 | > 20 |  |  |  | Activity [17]: Active; Activity [18]: Active; Activity [19]: Active; Activity [20]: inactive
9 | COc1cc(/C=C/C(=O)O[C@H]2C[C@@H]3C[C@H](OC(=O)Cc4cccc(O)c4)C[C@H]2N3C)cc(OC)c1OC [PERVILLEINE E] | > 20 | > 20 | 13.4 (≈ 26.2 µM) | 14.7 (≈ 28.7 µM) | 1.9 | > 20 | > 20 | 8.4 (≈ 16.4 µM) |  |  |  | 
10 | COc1cc(C(=O)O[C@H]2C[C@H]3CC[C@@H](C2)N3C)cc(OC)c1OC | > 20 | > 20 | > 20 | > 20 | > 20 | > 20 | > 20 | > 20 |  |  |  | 
11 | COc1cc(/C=C/C(=O)O[C@H]2C[C@H]3C[C@H](OC(=O)/C=C/c4cc(OC)c(OC)c(OC)c4)[C@@H](C2)N3C)cc(OC)c1OC [PERVILLEINE C] | 2.8 (≈ 4.68 µM) | 2.3 (≈ 3.85 µM) | 4.1 (≈ 6.86 µM) | 2.2 (≈ 3.68 µM) | 0.1 | 9 (≈ 15.1 µM) | > 20 | 1.4 (≈ 2.34 µM) | > 10000 | 2800 | 80 | Activity [21]: Active; Activity [22]: Active; Activity [23]: Active; Activity [24]: inactive
12 | COc1cc(/C=C/C(=O)O[C@@H]2C[C@@H]3[C@@H](OC(=O)/C=C/c4cc(OC)c(OC)c(OC)c4)[C@@H](O)[C@H](C2)N3C)cc(OC)c1OC [PERVILLEINE D] | 15 (≈ 24.4 µM) | 15.1 (≈ 24.6 µM) | 4.9 (≈ 7.98 µM) | 11 (≈ 17.9 µM) | 0.2 | 9 (≈ 14.7 µM) | 14.1 (≈ 23 µM) | 6.5 (≈ 10.6 µM) |  |  |  | Activity [25]: Active; Activity [26]: Active; Activity [27]: Active; Activity [28]: inactive
